SUMO1 PPI mod – modulators of SUMO1 protein-protein interactions, primary screen, biochemical, uHTS | Small ubiquitin-related modifier 1 (Homo sapiens), P63165 | SUMO1 binding to a labelled peptide, TR-FRET, 1 h | inhibition, % at 20 µM | 0.33% of 360,000 active | AID 602429, 2012; in the data active = inhibition above about 37%
Scp-1 inhibitor – Scp-1 phosphatase inhibitors, primary screen, biochemical, colorimetric, uHTS. Carboxy-terminal domain RNA polymerase II polypeptide A small phosphatase 1 (Homo …. Recombinant Scp1, phosphopeptide, malachite green phosphate absorbance. inhibition, % at 20 µM. 0.88% of 340,000 active;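 active = inhibition above about 50% at 20 µM, limit read from the data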;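 note: plate controls were DMSO wells with enzyme for no effect and wells lacking enzyme for full effect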
Target sequence (Q9GZU7 76-261 limits assumed): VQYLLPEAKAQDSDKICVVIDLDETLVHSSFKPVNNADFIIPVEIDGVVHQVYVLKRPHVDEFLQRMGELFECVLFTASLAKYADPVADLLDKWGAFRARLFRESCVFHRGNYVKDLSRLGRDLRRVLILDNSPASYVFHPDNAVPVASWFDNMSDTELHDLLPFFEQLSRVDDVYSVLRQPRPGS
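Test system: SCP-1 phosphatase catalytic domain, residues 76-261; measured by: colorimetric phosphate reagent with accelerator and stabiliser, absorbance at 630 nm; timing: enzyme reaction 45 min at room temperature, colour 5 min, stabilisation 30 min; also added: Phosphorylated 17-residue peptide substrate; compound dosing: one concentration, 20 µM, with 1.0% DMSO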
CASP6 VEID inh – human caspase-6 inhibitors, primary screen, biochemical, VEID-R110 fluorescence, single point, set 2; purified caspase-6, Z-VEID-R110 cleavage fluorescence; inhibition, % at 12.5 µM; 0.53% of 350,000 active; AID 686996, 2013;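 active = mean inhibition across replicates at least about 35%, with every replicate also reaching that limit, limit read from the data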;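 note: 0% = median of neutral control wells and 100% = no fluorescence left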
Target sequence (P55212 24-179 limits assumed): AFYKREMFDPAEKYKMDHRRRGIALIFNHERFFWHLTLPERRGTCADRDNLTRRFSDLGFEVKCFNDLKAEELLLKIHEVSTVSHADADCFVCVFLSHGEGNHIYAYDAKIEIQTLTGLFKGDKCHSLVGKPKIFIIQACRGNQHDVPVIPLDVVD
Target sequence (P55212 194-293 limits assumed): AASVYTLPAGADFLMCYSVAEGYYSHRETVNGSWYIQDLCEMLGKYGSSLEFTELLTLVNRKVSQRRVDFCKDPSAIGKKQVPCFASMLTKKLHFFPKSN
LMPTP inh – LMPTP phosphatase inhibitors, primary screen, biochemical, fluorescence intensity, uHTS; Low molecular weight phosphotyrosine protein phosphatase (Homo sapiens), P24666; recombinant LMPTP-A, OMFP fluorogenic substrate; inhibition, % at 20 µM; 0.22% of 360,000 active;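 active = compounds that cut the enzyme signal by at least half of the control window in the single-dose screen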;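 note: plate controls were DMSO wells with enzyme plus substrate for no effect and substrate without enzyme for full effect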
Target sequence (P24666 whole entry, looked up): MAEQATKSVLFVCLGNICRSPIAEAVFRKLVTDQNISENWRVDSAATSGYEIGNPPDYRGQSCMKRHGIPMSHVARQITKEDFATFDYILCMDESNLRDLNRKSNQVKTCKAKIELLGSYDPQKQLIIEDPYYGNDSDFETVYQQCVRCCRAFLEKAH
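Test system: LMPTP-A phosphatase enzyme; input: 0.625 nM LMPTP-A final; reagent: OMFP substrate, 400 µM final; compound dosing: 20 µM single dose, 3% DMSO; incubation: 50 min dark incubation at room temperature; measured by: endpoint fluorescence intensity from OMFP dephosphorylation; measure: % inhibition relative to no-enzyme and uninhibited control wells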
DNMT1 inh – human DNMT1 methyltransferase inhibitors, primary screen, biochemical, molecular beacon, fluorescence, HinP1I cleavage, uHTS; inhibition (reported as % activation of signal), % at 10 µM; 0.83% of 360,000 active; in the data active = inhibition above about 50%
STEP block – STEP phosphatase inhibitors, primary screen, biochemical, fluorescence intensity, uHTS; Tyrosine-protein phosphatase non-receptor type 5 (Homo sapiens), P54829; recombinant STEP, OMFP fluorogenic substrate; inhibition, % at 20 µM; 0.25% of 360,000 active; AID 588621, 2011;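 active = inhibition at 20 µM, scaled per plate between control wells, above about 37%, limit read from the data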;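 note: 0% = DMSO with enzyme and substrate and 100% = substrate only without enzyme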
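System: STEP (striatal-enriched tyrosine phosphatase) enzyme, cell-free; medium: Bis-Tris pH 6.0 buffer with DTT, detergent; dosing: 20 µM, 1% DMSO; times: reaction 20 min, ambient temperature; detection: fluorescence, 480/540 nm; read-out basis: normalized % inhibition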
Scp1 confirm – Scp-1 phosphatase inhibitors, retest, confirmation, biochemical, colorimetric, single concentration; shares compounds with Scp-1 inhibitor; recombinant SCP-1 catalytic domain, phosphate release, malachite green absorbance; inhibition, % at 20 µM; 61% of 2,500 active; AID 540281, 2011;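 note: plate controls were DMSO with enzyme for no effect and buffer wells lacking enzyme for full effect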
MG interference – colorimetric readout interference by compounds, confirmation, artefact control for Scp-1 inhibitor project, biochemical, single concentration; shares compounds with Scp-1 inhibitor; Colorimetric interference counterscreen, malachite green absorbance 630 nm; apparent inhibition (interference), % at 20 µM; 2,500 tested, under 10 active; AID 540313, 2011;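 note: compounds added after enzyme reaction finished so only phosphate colour detection is probed; plate controls were DMSO wells with completed Scp-1 reaction for no effect and substrate wells lacking enzyme for full effect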
Scp1 DSF – Scp-1 binding by thermal shift, confirmation, orthogonal assay for Scp-1 inhibitor project, biophysical, differential scanning fluorimetry | shares compounds with Scp-1 inhibitor | Recombinant SCP1, Sypro Orange thermal shift Tm | thermal shift relative to vanadate control, % at 40 µM | 25% of 1,500 active | AID 540329, 2011;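 active = substances whose mean melting-temperature shift, as a percentage of the reference inhibitor's shift, reaches about 5.3%, limit read from the data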;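 note: 0% = Tm of DMSO wells and 100% = Tm with sodium orthovanadate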
DNMT1 inh conf – DNMT1 methyltransferase inhibitor retest, confirmation, biochemical, molecular beacon, fluorescence, single concentration; shares compounds with DNMT1 inh; 8% of 2,300 active; DNMT1 molecular beacon HinP1I cleavage; AID 602385, 2012; inhibition, % at 10 µM;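 active = average inhibition of at least 30% in the single-concentration confirmation test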
DNMT1 interf – counter-screen for DNMT1 inhibitors: spectral interference | shares compounds with DNMT1 inh | DNMT1 molecular beacon spectral interference counterscreen, fluorescence 485/520 | activation (fluorescence interference), % at 10 µM | 1% of 2,300 active;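 active = activation of at least 30% at 10 µM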;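 note: DNMT1 catalytic domain with a HinP1I cleavage step and a FAM/dabcyl DNA beacon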
Active calls of the source: *; / = no result given. A selection: hits, their analogues and other compounds. The true share with any hit is near 1.7%.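 Rule for the calls, unless noted: active = inhibition of at least 30% at 20 µM; inactive = the rest.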

SMILES	SUMO1 PPI mod	Scp-1 inhibitor	CASP6 VEID inh	LMPTP inh	DNMT1 inh	STEP block	Scp1 confirm	MG interference	Scp1 DSF	DNMT1 inh conf	DNMT1 interf
C/C=C/c1ccc([C@@H]2[C@H](CO)N(S(=O)(=O)CC)C23CN(C(C)=O)C3)cc1	/	/	0	/	/	/	/	/	/	/	/
Cc1ccn2c(=O)nc(SCC(=O)NCc3ccccc3Cl)nc2c1	8	47	0	16	6	1	57*	-19	-2	/	/
O=C(CCCN1C(=O)/C(=C/c2ccc3c(c2)OCO3)SC1=S)Nc1ccc(C(=O)O)cc1	-22	-8	20	22	0	13	/	/	/	/	/
Cc1nc2sc3c(c2c(=O)[nH]1)CCC3	0	0	/	-3	0	-2	/	/	/	/	/
COC(=O)c1c2oc(c1C(=O)OC)C(=O)N[C@H](Cc1ccccc1)Cn1cc(nn1)CNC(=O)[C@H](Cc1ccccc1)NC(=O)N[C@@H](CO)CC2	/	/	-1	/	/	/	/	/	/	/	/
CCN(CC)S(=O)(=O)c1cc(NS(=O)(=O)c2cccc(C(=O)O)c2)ccc1C	5	-5	-2	-2	-2	4	/	/	/	/	/
Cc1cc(-c2ccccc2)nc2c(Br)c(C(=O)O)nn12	5	95*	/	2	52*	13	61*	-19	8.2*	2	5
COc1cc(NC(=O)C2CCC(CNc3c(N4CCC(C)CC4)c(=O)c3=O)CC2)cc(OC)c1 (stereo not given)	8	-10	-1	-1	-3	0	/	/	/	/	/
CC(C)CC1Nc2ccc(C(=O)NCc3ccc4c(c3)OCO4)cc2NC1=O (stereo not given)	-5	-10	/	1	-1	0	-5	-2	/	/	/
CSc1ccc(/C=C(\C(=O)O)c2ccc(S(=O)(=O)N3CCCC3)s2)cc1	-3	69*	46*	19	86*	2	68*	-13	5.6*	11	3
COc1ccc(S(=O)(=O)N(C)C[C@H]2Oc3ccc(N(C)C)cc3C(=O)N([C@H](C)CO)C[C@@H]2C)cc1	/	/	-1	/	/	/	/	/	/	/	/
CCCn1c(=O)[nH]c(=O)c2c1nc(-c1ccccc1)n2CCN1CCOCC1	-4	82*	/	-3	7	8	94*	-6	-21	/	/
CC(C)[C@H](NC(=O)Cc1ccccc1)C(=O)OCc1cc(=O)n2c(n1)sc1ccccc12	3	76*	8	22	88*	4	59*	-16	-8	3	3
O=C(COC(=O)Cc1ccc(Cl)cc1)NCc1ccco1	19	82*	42*	-1	88*	7	71*	-4	2	8	2
Cc1occc1C(=O)NCc1cccc(CNC(=O)c2ccoc2C)c1	25	51*	/	7	51*	4	73*	-9	5	18	3
Cc1ccc(S(=O)(=O)N(CC(=O)O)Cc2ccco2)cc1	6	93*	63*	9	76*	5	61*	-20	0	7	-1
COc1ccccc1N(CC(=O)NCc1ccco1)S(=O)(=O)c1ccc(C)cc1	22	87*	50*	9	93*	61*	73*	-5	4	5	0
O=c1cc(-c2cccc(Cl)c2)oc2cccc(O)c12	2	-9	0	-1	24	2	/	/	/	/	/
CCC(C)(C)n1nnnc1C(c1ccc2ncccc2c1)N1CCN(Cc2ccc3c(c2)OCO3)CC1 (stereo not given)	0	13	/	0	6	-1	/	/	/	/	/
CCCCCCNC(=O)c1cc(-c2ccco2)nc2ccccc12	-8	71*	/	6	106*	10	67*	-14	2	9	7
O=C(CCS(=O)(=O)c1ccc(Br)cc1)NC1CCCC1	-2	75*	3	0	56*	0	62*	-9	-23	3	3
Cc1ccc(C(=O)Nc2cccc(-c3cnc4ccccc4n3)c2)cc1	-3	-9	/	-1	9	-1	/	/	/	/	/
COC(=O)C[C@H]1C=C[C@H](NC(=O)C2CCOCC2)[C@@H](CO)O1	0	/	0	-1	/	/	/	/	/	/	/
O=C(Nc1ccccc1C(F)(F)F)NC1(C(=O)N2CCOCC2)CCCCC1	42*	75*	86*	61*	95*	28	55*	-22	12*	9	-4
COc1ccccc1-n1c(SCC(=O)Nc2cccc(S(N)(=O)=O)c2)nc2ccccc2c1=O	-2	-10	-1	0	-2	-2	/	/	/	/	/
COc1ccc(CNC(=O)c2cc3c(C)nc4ccccc4c3o2)c(OC)c1	14	-7	/	4	3	0	/	/	/	/	/
Cc1ccccc1NC(=O)CN1C(=O)S/C(=C\c2cccn2-c2cccc(C(=O)O)c2)C1=O	2	84*	/	5	66*	23	74*	-11	17*	9	2
Cc1onc(NC(=O)NC(=O)c2c(Cl)cccc2Cl)c1Br	5	1	-1	0	2	-1	/	/	/	/	/
COc1ccc(N2Cc3cccc(C(=O)O)c3C2=O)cc1	16	82*	/	7	87*	6	71*	-10	0	15	-1
O=C(CN1C(=O)NC2(CCCC2)C1=O)OCc1cc(=O)n2cc(Br)ccc2n1	-24	55*	35	14	58*	-1	33*	-9	-10	6	-1

High-throughput results (PubChem BioAssay)
